Assay results taken from ChEMBL document CHEMBL4396943, “The tetrahydroxanthone-dimer phomoxanthone A is a strong inducer of apoptosis in cisplatin-resistant solid cancer cells” (Bioorg Med Chem, 2019).
Activity calls are given as the source filed them. The calls are words filed in the database; no cut-off is given here.

Columns and labels:
[1] = tested on: A2780; assay: Antiproliferative activity against human A2780 cells assessed as reduction in cell viability incubated for 72 hrs by MTT assay; assay type: functional, cell-based; settings: A2780, 72 h
How it was run: (§1)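 Cells seeded overnight in 96-well plates, then exposed to increasing concentrations (compound dissolved in DMSO, diluted in medium) for the stated time. MTT (5 mg/ml in PBS) added for 15 min, formazan dissolved in DMSO, absorbance read at 544 nm minus 690 nm background. IC50 = concentration giving 50% signal decrease. At least three independent experiments in triplicate.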

[2] = tested on: MDA-MB-231; assay: Antiproliferative activity against human MDA-MB-231 cells assessed as reduction in cell viability incubated for 72 hrs by MTT assay; assay type: functional, cell-based; settings: MDA-MB-231, 72 h; how it was run: as §1
[3] = tested on: CAL-27; assay: Antiproliferative activity against human CAL27 cells assessed as reduction in cell viability incubated for 72 hrs by MTT assay; assay type: functional, cell-based; settings: CAL-27, 72 h; how it was run: as §1
[4] = tested on: KYSE-510; assay: Potency index, ratio of cisplatin IC50 to compound IC50 for antiproliferative activity in cisplatin resistant human KYSE-510 cells assessed as reduction in cell viability incubated for 72 hrs by MTT assay; assay type: functional
How it was run: (§2)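 Cells seeded in 96-well plates overnight, exposed 72 h to increasing concentrations. MTT (5 mg/ml) added for 15 min, formazan dissolved in DMSO, absorbance read at 544 nm with 690 nm background subtracted. IC50 is the concentration reducing signal by 50%. Three independent experiments in triplicate. CisR sublines made by weekly intermittent cisplatin exposure for 24–30 weeks.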

[5] = tested on: K562; assay: Potency index, ratio of cisplatin IC50 to compound IC50 for antiproliferative activity in human K562 cells assessed as reduction in cell viability incubated for 72 hrs by MTT assay; assay type: functional; how it was run: as §2
[6] = tested on: HCT-116; assay: Potency index, ratio of cisplatin IC50 to compound IC50 for antiproliferative activity in human HCT116 cells assessed as reduction in cell viability incubated for 72 hrs by MTT assay; assay type: functional; how it was run: as §2
[7] = tested on: A2780; assay: Antiproliferative activity against human A2780 cells assessed as reduction in cell viability incubated for 48 hrs by MTT assay; assay type: functional, cell-based; settings: A2780, 48 h; how it was run: as §1
[8] = tested on: A2780cisR; assay: Ratio of IC50 for antiproliferative activity in human A2780cisR cells assessed as reduction in cell viability incubated for 24 hrs by MTT assay to IC50 for antiproliferative activity in human A2780cisR cells assessed as reduction in cell viability incubated for 72 hrs by MTT assay; assay type: functional
How it was run: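 MTT assay as for the viability IC50s (overnight seeding, MTT 15 min, DMSO solubilisation, 544/690 nm), with PXA incubation for 24 h versus 72 h. IC50 is the concentration giving a 50% signal decrease. At least three independent experiments.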

[9] = tested on: A2780; assay: Cell cycle arrest in human A2780 cells assessed as accumulation at G1 phase at 1 uM incubated for 24 hrs by propidium iodide staining based flow cytometry (reference value: 61.8%); assay type: functional
How it was run: (§3)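 After 24 h exposure, cells washed in ice-cold PBS. About 2 million cells fixed in cold 70% ethanol at −20 °C for at least 24 h. Stained with 0.1% Triton X-100, 200 µg/ml RNase A and 20 µg/ml propidium iodide in PBS, 15 min at 37 °C in the dark. DNA content read by flow cytometry with doublet discrimination. Medium as untreated control, paclitaxel as G2/M control. Three independent experiments.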

[10] = tested on: A2780; assay: Cell cycle arrest in human A2780 cells assessed as accumulation at G1 phase incubated for 24 hrs by propidium iodide staining based flow cytometry; assay type: functional; how it was run: as §3
[11] = tested on: A2780cisR; assay: Cell cycle arrest in human A2780cisR cells assessed as accumulation at G1 phase incubated for 24 hrs by propidium iodide staining based flow cytometry; assay type: functional; how it was run: as §3
[12] = tested on: J82; assay: Cell cycle arrest in human J82 cells assessed as accumulation at G1 phase at 10 uM incubated for 24 hrs by propidium iodide staining based flow cytometry (reference value: 69.6%); assay type: functional; how it was run: as §3
[13] = tested on: A2780; assay: Induction of apoptosis in human A2780 cells assessed as accumulation in subG1 phase incubated for 24 hrs by propidium iodide staining based flow cytometry (reference value: 10%); assay type: functional
How it was run: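 Cells plated in 24-well plates (about 100,000/well) for one day, then treated 24 h. Where used, caspase inhibitor Q-VD-OPh (20 µM) was added 1 h before. Cells lysed in hypotonic buffer (0.1% sodium citrate, 0.1% Triton X-100, 100 µg/ml propidium iodide) overnight at 4 °C in the dark. Sub-G1 fraction read by flow cytometry. Medium control, cisplatin positive control.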

[14] = tested on: A2780cisR; assay: Induction of apoptosis in human A2780cisR cells assessed as increase in intracellular calcium level at 1 to 30 uM incubated for 30 mins by fluorimetry; assay type: functional, cell-based
How it was run: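 Cells seeded in 96-well plates overnight, washed twice with Krebs-HEPES buffer, loaded 1 h at 37 °C in the dark with Oregon Green BAPTA-1 AM (final 3 µM) and Pluronic F-127. Buffer replaced, PXA added, fluorescence at 544 nm recorded for 30 min, with or without 1 mM extracellular Ca2+. Three experiments, mean ± SEM.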

[15] = tested on: J82; assay: Induction of apoptosis in cisplatin resistant human J82 cells assessed as increase in activation of caspase 3/7 at 30 uM incubated for 24 hrs by hoechst 33342 staining based fluorescence microscopy (reference value: 0.5%); assay type: functional
[16] = tested on: J82; assay: Induction of apoptosis in human J82 cells assessed as increase in activation of caspase 3/7 at 50 uM incubated for 24 hrs by hoechst 33342 staining based fluorescence microscopy (reference value: 1.1%); assay type: functional
[17] = tested on: A2780; assay: Induction of apoptosis in human A2780 cells assessed as plasma membrane damage at 1 to 10 uM incubated for 24 hrs by propidium iodide staining based flow cytometry; assay type: functional, cell-based
How it was run: (§4)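 Cells exposed to PXA for 24 h, trypsinised, pelleted at 4 °C, stained with 100 µg/ml propidium iodide, diluted in sheath fluid and read by flow cytometry. Positive control was 0.2% Triton X-100 (20 min). Three experiments, mean ± SEM.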

[18] = tested on: A2780cisR; assay: Induction of apoptosis in human A2780cisR cells assessed as plasma membrane damage at 1 to 10 uM incubated for 24 hrs by propidium iodide staining based flow cytometry; assay type: functional, cell-based; how it was run: as §4
[19] = tested on: A2780; assay: Reduction of H2O2-induced ROS generation in human A2780 cells at 316 nM incubated for 18 hrs by H2DCFDA staining based flow cytometry; assay type: functional, cell-based
How it was run: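 Cells plated overnight in growth medium (approx. 150,000 cells/well), exposed to compound for 18 h. Then washed with PBS and moved to phenol red-free RPMI-1640 without FBS or antibiotics. Loaded with 10 µM H2DCF-DA, 30 min, 37 °C, dark. One aliquot then given 250 µM H2O2 for 1 h at 37 °C in the dark. DCF fluorescence read by flow cytometry; three independent experiments.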

[20] = tested on: J82; assay: Induction of apoptosis in human J82 cells assessed as depolarization of mitochondrial membrane potential at 5 to 10 uM incubated for 2 hrs by hoechst 33342 staining based fluorescence microscopy; assay type: functional
How it was run: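 J82 cells treated 2 h with PXA, then labelled 20 min with TMRE plus Hoechst 33342. ΔΨm read by high-content fluorescence imaging. Untreated medium and 20 µM CCCP served as controls.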

[21] = tested on: J82; assay: Ratio of IC50 for antiproliferative activity in human J82 cells to cisplatin-resistant human J82 cells assessed as reduction of cell viability incubated for 72 hrs by MTT assay; assay type: functional; how it was run: as §2

CC(=O)OC[C@]12Oc3c(-c4ccc(O)c5c4O[C@@]4(COC(C)=O)C(=C(O)C[C@@H](C)[C@H]4OC(C)=O)C5=O)ccc(O)c3C(=O)C1=C(O)C[C@@H](C)[C@H]2OC(C)=O [PHOMOXANTHONE A]
IC50 ([1]; read-out: IC50): 0.58 µM | IC50 ([1]; read-out: pIC50 (converted)): 0.575 µM | IC50 [2]: 3.7 µM | IC50 [3]: 5.25 µM | Ratio IC50 [4]: 2 - 10 | Ratio IC50 [5]: 5 | Ratio IC50 [6]: 2 - 10 | IC50 ([7]; read-out: IC50): 1.18 µM | IC50 ([7]; read-out: pIC50 (converted)): 1.17 µM | Ratio IC50 [8]: 1.4 | Activity [9]: 63.3% | Activity [10]: Dose-dependent effect | Activity [11]: Dose-dependent effect | Activity [12]: 70.9% | Activity [13]: 70% | Activity [14]: Active | Activity [15]: 90% | Activity [16]: 60% | Activity [17]: inactive | Activity [18]: inactive | inhibition [19]: inactive | Activity [20]: 100% | Ratio IC50 [21]: 1.6
